# Measured values as given in ChEMBL document CHEMBL2146434, “Synthesis and biological evaluation of new amino acid and dipeptide derivatives of neocryptolepine as anticancer agents” (J Med Chem, 2012).
# Key:
# Mus musculus [1] = assay: Toxicity in C57BL/6 mouse xenografted with mouse LLC cells assessed as body weight loss at 30 mg/kg/day, sc administered on day 9 to day 12 of tumor implantation; assay type: organism-based; set-up: route subcutaneous; conditions: in vivo
# Outline: (§1)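 Mouse Lewis lung carcinoma (LLC) cells inoculated sc into mice. Daily dosing from day 9: 15 mg kg⁻¹ day⁻¹ through day 13 or 30 mg kg⁻¹ day⁻¹ through day 12; 25 or 50 mg kg⁻¹ day⁻¹ through day 13. Route is given as ip in tables and text but sc in figure legends. Body weight monitored for loss alongside tumor growth. Single 100 mg/kg cyclophosphamide dose as cytostatic control.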
# Mus musculus [2] = assay: Toxicity in C57BL/6 mouse xenografted with mouse LLC cells assessed as body weight loss at 15 mg/kg/day, sc administered on day 9 to day 13 of tumor implantation; assay type: organism-based; set-up: route subcutaneous; conditions: in vivo
# Outline: (§2)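 Body weight was tracked in C57BL/6 mice bearing subcutaneously inoculated LLC during therapy given daily from day 9 to day 13. A single 100 mg/kg dose of cyclophosphamide served as the cytostatic control group.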
# Mus musculus [3] = assay: Toxicity in C57BL/6 mouse xenografted with mouse LLC cells assessed as body weight loss at 30 mg/kg/day, ip administered on day 9 to day 12 of tumor implantation; assay type: organism-based; set-up: route intraperitoneal; conditions: in vivo; outline: as §1
# KB = assay: Cytotoxicity against human KB cells after 72 hrs by SRB assay; assay type: functional, cell-based
# A549 = assay: Cytotoxicity against human A549 cells after 72 hrs by SRB assay; assay type: functional, cell-based; conditions: A549, 72 h
# Outline: (§3)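 IC50 is the compound concentration giving 50% inhibition of cell proliferation. It was determined on normal mouse BALB/3T3 fibroblasts and on human A549, MCF-7 and LoVo cancer lines, with doxorubicin hydrochloride and DiMIQ as reference compounds.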
# MCF7 = assay: Cytotoxicity against human MCF7 cells after 72 hrs by SRB assay; assay type: functional, cell-based; conditions: MCF7, 72 h; outline: as §3
# LoVo = assay: Cytotoxicity against human LoVo cells after 72 hrs by SRB assay; assay type: functional, cell-based; outline: as §3
# [4] = system: Lewis lung carcinoma cell line; assay: Antineoplastic activity against mouse LLC cells xenografted in C57BL/6 mouse assessed as tumor growth inhibition at 25 mg/kg/day, ip administered on day 10 to day 14 of tumor implantation measured on day 12; assay type: functional; conditions: route intraperitoneal, read-out: TGI
# Outline: (§4)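 Mice bore Lewis lung carcinoma (LLC) inoculated subcutaneously and received test agents intraperitoneally at 15–50 mg kg⁻¹ day⁻¹ from day 9 or day 10. A single 100 mg/kg cyclophosphamide dose was the cytostatic control. Tumor growth was followed as the group median, and TGI% was calculated from medians versus untreated controls. Significance was tested by nonparametric Kruskal–Wallis multiple comparison, p < 0.05.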
# [5] = system: Lewis lung carcinoma cell line; assay: Antineoplastic activity against mouse LLC cells xenografted in C57BL/6 mouse assessed as tumor growth inhibition at 25 mg/kg/day, ip administered on day 10 to day 14 of tumor implantation measured on day 14; assay type: functional; conditions: route intraperitoneal, read-out: TGI; outline: as §4
# [6] = system: Lewis lung carcinoma cell line; assay: Antineoplastic activity against mouse LLC cells xenografted in C57BL/6 mouse assessed as tumor growth inhibition at 25 mg/kg/day, ip administered on day 10 to day 14 of tumor implantation measured on day 17; assay type: functional; conditions: route intraperitoneal, read-out: TGI; outline: as §4
# [7] = system: Lewis lung carcinoma cell line; assay: Antineoplastic activity against mouse LLC cells xenografted in C57BL/6 mouse assessed as tumor growth inhibition at 25 mg/kg/day, ip administered on day 10 to day 14 of tumor implantation measured on day 19; assay type: functional; conditions: route intraperitoneal, read-out: TGI; outline: as §4
# [8] = system: Lewis lung carcinoma cell line; assay: Antineoplastic activity against mouse LLC cells xenografted in C57BL/6 mouse assessed as tumor growth inhibition at 25 mg/kg/day, ip administered on day 10 to day 14 of tumor implantation measured on day 21; assay type: functional; conditions: route intraperitoneal, read-out: TGI; outline: as §4
# [9] = system: Lewis lung carcinoma cell line; assay: Antineoplastic activity against mouse LLC cells xenografted in C57BL/6 mouse assessed as tumor growth inhibition at 25 mg/kg/day, ip administered on day 10 to day 14 of tumor implantation measured on day 24; assay type: functional; conditions: route intraperitoneal, read-out: TGI; outline: as §4
# [10] = system: Lewis lung carcinoma cell line; assay: Antineoplastic activity against mouse LLC cells xenografted in C57BL/6 mouse assessed as tumor growth inhibition at 50 mg/kg/day, ip administered on day 10 to day 14 of tumor implantation measured on day 12; assay type: functional; conditions: route intraperitoneal, read-out: TGI; outline: as §4
# [11] = system: Lewis lung carcinoma cell line; assay: Antineoplastic activity against mouse LLC cells xenografted in C57BL/6 mouse assessed as tumor growth inhibition at 50 mg/kg/day, ip administered on day 10 to day 14 of tumor implantation measured on day 14; assay type: functional; conditions: route intraperitoneal, read-out: TGI; outline: as §4
# [12] = system: Lewis lung carcinoma cell line; assay: Antineoplastic activity against mouse LLC cells xenografted in C57BL/6 mouse assessed as tumor growth inhibition at 50 mg/kg/day, ip administered on day 10 to day 14 of tumor implantation measured on day 17; assay type: functional; conditions: route intraperitoneal, read-out: TGI; outline: as §4
# [13] = system: Lewis lung carcinoma cell line; assay: Antineoplastic activity against mouse LLC cells xenografted in C57BL/6 mouse assessed as tumor growth inhibition at 50 mg/kg/day, ip administered on day 10 to day 14 of tumor implantation measured on day 19; assay type: functional; conditions: route intraperitoneal, read-out: TGI; outline: as §4
# [14] = system: Lewis lung carcinoma cell line; assay: Antineoplastic activity against mouse LLC cells xenografted in C57BL/6 mouse assessed as tumor growth inhibition at 50 mg/kg/day, ip administered on day 10 to day 14 of tumor implantation measured on day 21; assay type: functional; conditions: route intraperitoneal, read-out: TGI; outline: as §4
# [15] = system: Lewis lung carcinoma cell line; assay: Antineoplastic activity against mouse LLC cells xenografted in C57BL/6 mouse assessed as tumor growth inhibition at 50 mg/kg/day, ip administered on day 10 to day 14 of tumor implantation measured on day 24; assay type: functional; conditions: route intraperitoneal, read-out: TGI; outline: as §4
# Mus musculus [16] = assay: Toxicity in C57BL/6 mouse xenografted with mouse LLC cells assessed as body weight loss at 15 mg/kg/day, ip administered on day 9 to day 13 of tumor implantation; assay type: organism-based; set-up: route intraperitoneal; conditions: in vivo; outline: as §2
# Mus musculus [17] = assay: Toxicity in C57BL/6 mouse xenografted with mouse LLC cells assessed as body weight loss at 25 mg/kg/day, sc administered on day 9 to day 13 of tumor implantation; assay type: organism-based; set-up: route subcutaneous; conditions: in vivo; outline: as §2
# Mus musculus [18] = assay: Toxicity in C57BL/6 mouse xenografted with mouse LLC cells assessed as body weight loss at 50 mg/kg/day, sc administered on day 9 to day 13 of tumor implantation; assay type: organism-based; set-up: route subcutaneous; conditions: in vivo; outline: as §1
# [19] = Dissociation constant, pKa of the compound in PBS buffer at 5 uM at pH 2 to 10 by UV-spectrophotometric analysis; assay type: physicochemical
# Outline: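 UV spectrophotometric titration at a final compound concentration of 5 μM. At this concentration the absorbance–concentration relationship stayed linear. pKa was read from spectral changes across pH.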
# [20] = Octanol-water partition coefficient, log P of the compound in citric buffer at pH 2.5 by spectrophotometric analysis; assay type: physicochemical
# Outline: (§5)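 Octanol–water partitioning, with log P defined as log(C_octanol/C_water). Compound in the aqueous phase was measured spectrophotometrically, and octanol content was obtained by subtracting the supernatant concentration from the total. Values are the mean of two independent experiments, each run in triplicate.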
# [21] = Octanol-water partition coefficient, log P of the compound in PBS buffer at pH 7.4 by spectrophotometric analysis; assay type: physicochemical; outline: as §5
# [22] = Toxicity in human erythrocytes assessed as hemolysis at 0.3 mM after 30 mins by spectrophotometric analysis; assay type: cell-based, Erythrocyte; conditions: read-out: Activity
# Outline: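 Human erythrocyte suspension under isotonic conditions (pH 7.4, hematocrit 50%). Compound added across a concentration series and incubated 30 min at 37 °C before hemolysis was scored. Mean ± SD of three individual determinations. Statistics by Mann–Whitney U test, p < 0.05.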
# [23] = Solubility of the compound in water; assay type: physicochemical; conditions: buffer
# Mus musculus [24] = assay: Toxicity in C57BL/6 mouse xenografted with mouse LLC cells at 25 to 50 mg/kg/day, ip administered on day 9 to day 13 of tumor implantation; assay type: organism-based; set-up: route intraperitoneal; conditions: in vivo; outline: as §1
compound,measurement,setting,value
Cc1c2c3cc(NC(=O)CNC(=O)[C@@H]4CCCN4)ccc3nc-2n(C)c2ccccc12.Cl.Cl,Activity,Mus musculus [1],<= 15%
same,Activity,Mus musculus [2],<= 15%
same,Activity,Mus musculus [3],<= 15%
same,IC50,KB,3730 nM
same,IC50,A549,1150 nM
same,IC50,MCF7,1430 nM
same,IC50,LoVo,980 nM
same,inhibition in vivo at 25 mg/kg/day,[4],12.9%
same,inhibition in vivo at 25 mg/kg/day,[5],11.6%
same,inhibition in vivo at 25 mg/kg/day,[6],0%
same,inhibition in vivo at 25 mg/kg/day,[7],3.1%
same,inhibition in vivo at 25 mg/kg/day,[8],0%
same,inhibition in vivo at 25 mg/kg/day,[9],0%
same,inhibition in vivo at 50 mg/kg/day,[10],16.3%
same,inhibition in vivo at 50 mg/kg/day,[11],36.5%
same,inhibition in vivo at 50 mg/kg/day,[12],18.5%
same,inhibition in vivo at 50 mg/kg/day,[13],33.1%
same,inhibition in vivo at 50 mg/kg/day,[14],32.5%
same,inhibition in vivo at 50 mg/kg/day,[15],8.19%
same,Activity,Mus musculus [16],<= 15%
same,Activity,Mus musculus [17],<= 15%
same,Activity,Mus musculus [18],<= 15%
same,pKa at 5 µM,[19],7.3
same,logP,[20],-1.9
same,logD,[21],-0.1
same,"hemolysis at 0.5 h, 300 µM",[22],9.97%
same,solubility,[23],soluble
same,Activity,Mus musculus [24],Non-toxic
